Reference: ChEMBL document CHEMBL4725355, “Design, Synthesis, and Preclinical Evaluation of 3-Methyl-6-(5-thiophenyl)-1,3-dihydro-imidazo[4,5-b]pyridin-2-ones as Selective GluN2B Negative Allosteric Modulators for the Treatment of Mood Disorders” (J Med Chem, 2020)
pIC50, pKi: −log10 of the molar value.

Legend:
[1] = Negative allosteric modulation of human GluN1a/GluN2B receptor expressed in CHO cells assessed as inhibition of glutamate and glycine-induced calcium flux preincubated for 5 mins followed by glutamate and glycine addition and measured after 5 mins by calcium 5 dye based FLIPR assay; type: cell-based
How it was run: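 Tet-On CHO T-Rex cells expressing hGluN1a with GluN2A, 2B, 2C or 2D, plated at 20,000 cells/well and induced 24 h before the assay in the presence of ketamine. Cells loaded 1 h at room temperature with Calcium 5 dye, pH 7.4 HEPES buffer. Compound added 5 min, then glutamate (~EC80) plus 10 µM glycine for 5 min; FLIPR fluorescence normalized to control wells. Three independent runs in duplicate (two for some).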

[2] = Solubility of compound in phosphate buffer at pH 2 measured after 3 days; type: physicochemical; settings: time 3 day
How it was run: (§1)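 Solubility in aqueous buffer at pH 2 and pH 7, and in simulated gastric and intestinal fluids.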

[3] = Solubility of compound in phosphate buffer at pH 7 measured after 3 days; type: physicochemical; settings: time 3 day; how it was run: as §1
[4] = Efflux ratio of apparent permeability across basolateral to apical side over apical to basolateral side in MDCK-MDR1 cells at 5 uM measured after 60 mins by LC-MS/MS analysis; type: ADME, cell-based, Canis lupus familiaris; settings: dog
How it was run: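 MDCK-MDR1 cells, passages 6-30, seeded at 3.4×10^5 cells/cm² and cultured 3 days. Test compound at 5 µM final (1% DMSO) in HBSS, pH 7.4, applied to the donor side. A→B and B→A runs at 37 °C for 60 min, in duplicate, quantified by LC/MS/MS. Efflux ratio taken as B-A/A-B; monolayer integrity checked by lucifer yellow.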

[5] = molecular target: Voltage-gated inwardly rectifying potassium channel KCNH2 (Homo sapiens, UniProt Q12809); experiment: Inhibition of human ERG expressed in CHO cells measured after 5 mins by Qpatch method; type: cell-based
Sequence of Voltage-gated inwardly rectifying potassium channel KCNH2 (Q12809 whole entry): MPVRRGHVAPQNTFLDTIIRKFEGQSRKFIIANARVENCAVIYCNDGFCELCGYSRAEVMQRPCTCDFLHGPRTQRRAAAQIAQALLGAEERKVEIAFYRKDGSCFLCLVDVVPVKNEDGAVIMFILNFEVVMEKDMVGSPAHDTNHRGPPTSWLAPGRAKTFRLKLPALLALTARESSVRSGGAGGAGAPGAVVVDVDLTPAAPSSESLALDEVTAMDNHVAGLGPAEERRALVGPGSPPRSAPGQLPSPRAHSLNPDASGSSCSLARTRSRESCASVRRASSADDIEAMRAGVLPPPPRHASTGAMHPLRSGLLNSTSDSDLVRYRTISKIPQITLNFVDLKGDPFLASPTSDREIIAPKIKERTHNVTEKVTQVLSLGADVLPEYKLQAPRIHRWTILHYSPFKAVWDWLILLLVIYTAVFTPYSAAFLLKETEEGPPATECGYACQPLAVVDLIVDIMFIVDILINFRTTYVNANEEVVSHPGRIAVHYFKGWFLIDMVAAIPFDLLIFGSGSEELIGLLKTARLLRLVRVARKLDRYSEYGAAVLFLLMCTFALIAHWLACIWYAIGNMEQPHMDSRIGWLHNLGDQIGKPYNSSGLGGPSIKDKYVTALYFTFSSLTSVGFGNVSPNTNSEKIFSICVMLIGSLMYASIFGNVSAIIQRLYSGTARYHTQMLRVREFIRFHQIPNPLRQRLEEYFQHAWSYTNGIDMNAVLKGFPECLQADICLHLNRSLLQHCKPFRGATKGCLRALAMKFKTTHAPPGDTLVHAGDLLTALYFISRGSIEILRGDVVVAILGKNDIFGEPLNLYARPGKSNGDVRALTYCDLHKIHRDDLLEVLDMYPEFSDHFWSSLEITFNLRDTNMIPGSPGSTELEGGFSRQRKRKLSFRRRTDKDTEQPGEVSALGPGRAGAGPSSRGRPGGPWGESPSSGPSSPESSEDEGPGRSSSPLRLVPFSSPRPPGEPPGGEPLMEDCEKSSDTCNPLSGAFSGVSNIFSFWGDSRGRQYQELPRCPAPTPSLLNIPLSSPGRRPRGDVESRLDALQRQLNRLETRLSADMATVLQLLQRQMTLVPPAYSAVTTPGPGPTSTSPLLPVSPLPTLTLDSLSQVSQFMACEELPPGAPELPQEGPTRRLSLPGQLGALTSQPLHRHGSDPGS
How it was run: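 CHO cells stably expressing hERG, whole-cell QPatch. Vehicle applied 5 min, then 0.3, 3.0, 10 and 30 µM in rising order, each concentration applied twice. Current measured after 5 min as the average of 3 voltage pulses; block taken relative to vehicle pretreatment, mean ± SEM.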

[6] = Displacement of 3-[3H] 1-(azetidin-1-yl)-2-[6-(4-fluoro-3-methyl-phenyl)pyrrolo[3,2-b]pyridin-1-yl]ethanone from GluN1a/GluN2B receptor in rat cortex membranes measured after 2 hrs by liquid scintillation counting method; type: cell membranes
How it was run: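 Rat adult cortex was homogenized in 50 mM Tris pH 7.4, and membranes were washed by centrifugation. Membranes were incubated with the [3H] pyrrolopyridine tracer and test compound for 2 h at room temperature with shaking. Non-specific binding was defined with 10 µM CP-101,606. Bound tracer was separated by filtration on PEI-soaked GF/B filters and counted by liquid scintillation. Ki was obtained from a competition fit using tracer Kd; three independent runs in duplicate.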

[7] = Metabolic stability in human liver microsomes assessed as extraction ratio at 1 uM after 5 to 60 mins in presence of NADPH by LC-MS/MS analysis; type: ADME, Microsome; settings: time 5-60 min, read-out: ERH
How it was run: (§2)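 Human and rat liver microsomes, run in duplicate; stability reported as microsomal extraction ratio.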

[8] = Metabolic stability in rat liver microsomes assessed as extraction ratio at 1 uM after 5 to 60 mins in presence of NADPH by LC-MS/MS analysis; type: ADME, Microsome; settings: time 5-60 min, read-out: ERH; how it was run: as §2
[9] = Solubility of compound in 30% sulfobutylether-beta-cyclodextrin at 0.5 mg/ml; type: physicochemical
How it was run: (§3)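 Solubility of the compound assessed in dosing excipients, including 30% SBE-β-CD, 50% PEG-400 and 20% HP-β-CD. The aim was a solution usable for rat dosing; the 20% HP-β-CD formulation was checked for a 0.1 mg/mL solution to support a 0.5 mg/kg dose.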

[10] = Clearance in Sprague-Dawley rat at 0.1 mg/kg, iv by LC-MS/MS analysis; type: ADME, organism-based; settings: in vivo
How it was run: (§4)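 Rat PK with IV and PO dosing, n=3. The usual doses were 0.5 mg/kg IV and 2.5 mg/kg PO in 20% HP-β-CD. One compound was instead given at 0.1 mg/kg IV and 0.5 mg/kg PO.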

[11] = Volume of distribution at steady state in Sprague-Dawley rat at 0.1 mg/kg, iv or 0.5 mg/kg, po by LC-MS/MS analysis; type: ADME, organism-based; settings: in vivo, read-out: Vdss
How it was run: (§5)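 Rat PK with doses of 0.1 mg/kg i.v. and 0.5 mg/kg p.o., vehicle 20% HP-β-CD. n=3, values given as mean ± SD.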

[12] = Half life in Sprague-Dawley rat at 0.1 mg/kg, iv or 0.5 mg/kg, po by LC-MS/MS analysis; type: ADME, organism-based; settings: in vivo
How it was run: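 Rat PK with 0.1 mg/kg i.v. and 0.5 mg/kg p.o. doses, n=3 ± SD.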

[13] = Cmax in Sprague-Dawley rat at 0.1 mg/kg, iv or 0.5 mg/kg, po by LC-MS/MS analysis; type: ADME, organism-based; parameters: dose 0.5 mg/kg; settings: in vivo; how it was run: as §4
[14] = AUC (infinity) in Sprague-Dawley rat at 0.1 mg/kg, iv or 0.5 mg/kg, po by LC-MS/MS analysis; type: ADME, organism-based; parameters: dose 0.5 mg/kg; settings: in vivo; how it was run: as §4
[15] = Tmax in Sprague-Dawley rat at 0.1 mg/kg, iv or 0.5 mg/kg, po by LC-MS/MS analysis; type: ADME, organism-based; settings: in vivo; how it was run: as §5
[16] = Oral bioavailability in Sprague-Dawley rat at 0.5 mg/kg by LC-MS/MS analysis; type: ADME, organism-based; settings: in vivo
[17] = Solubility of compound in 100% polyethylene glycol 400 at 0.5 mg/ml; type: physicochemical
[18] = Solubility of compound in 20% hydroxypropyl-beta-cyclodextrin at 0.1 mg/ml; type: physicochemical; how it was run: as §3
[19] = Ex vivo receptor occupancy at GluN2B in Sprague-Dawley rat assessed as 3-[3H] 1-(azetidin-1-yl)-2-[6-(4-fluoro-3-methyl-phenyl)pyrrolo[3,2-b]pyridin-1-yl]-ethanone labelling at 3 mg/kg, po measured after 0.5 hrs by autoradiography; type: functional
How it was run: (§6)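 Rats dosed orally at 3 mg/kg in 20% HP-β-CD; brains taken at 0.5, 2 and 6 h. Ex vivo autoradiography of brain slices with the ³H pyrrolo[3,2-b]pyridine GluN2B tracer. Labelling expressed relative to matching brain areas of vehicle-treated animals; n=2, ± SEM.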

[20] = Ex vivo receptor occupancy at GluN2B in Sprague-Dawley rat assessed as 3-[3H] 1-(azetidin-1-yl)-2-[6-(4-fluoro-3-methyl-phenyl)pyrrolo[3,2-b]pyridin-1-yl]-ethanone labelling at 3 mg/kg, po measured after 2 hrs by autoradiography; type: functional; how it was run: as §6
[21] = Ex vivo receptor occupancy at GluN2B in Sprague-Dawley rat assessed as 3-[3H] 1-(azetidin-1-yl)-2-[6-(4-fluoro-3-methyl-phenyl)pyrrolo[3,2-b]pyridin-1-yl]-ethanone labelling at 3 mg/kg, po measured after 6 hrs by autoradiography; type: functional; how it was run: as §6
[22] = Cmax in Sprague-Dawley rat brain at 3 mg/kg, po after 2 hrs by LC-MS/MS analysis; type: ADME, organism-based; parameters: route oral, dose 3 mg/kg, time 2 hrs
How it was run: (§7)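 Oral dose of 3 mg/kg in 20% HP-β-CD to rats. Brain concentration was measured alongside ex vivo GluN2B occupancy over a 6 h time course (0.5, 2 and 6 h), n=2.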

[23] = Tmax in Sprague-Dawley rat brain at 3 mg/kg, po by LC-MS/MS analysis; type: ADME, organism-based
How it was run: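 Rats dosed orally at 3 mg/kg in 20% HP-β-CD. Brain concentrations were measured over a 6 h time course (0.5, 2, 6 h) alongside ex vivo GluN2B occupancy, n=2.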

[24] = Cmax in Sprague-Dawley rat brain at 3 mg/kg, po after 6 hrs by LC-MS/MS analysis; type: ADME, organism-based; parameters: route oral, dose 3 mg/kg, time 6 hrs; how it was run: as §7

pIC50 [1]: 7.54 | solubility at 72 h [2]: < 4 µM | solubility at 72 h [3]: < 4 µM | efflux ratio at 1 h, 5 µM [4]: 1.4 | pKi [6]: 7.92 | hepatic extraction ratio at 1 µM [7]: < 0.3 | hepatic extraction ratio at 1 µM [8]: < 0.17 | solubility [9]: Insoluble | clearance [10]: 14 mL/min/kg | Vd [11]: 1.2 L/kg | half-life [12]: 1.3 h | Cmax [13]: 188 ng/mL | AUC(0-inf) [14]: 912 ng·h/mL | Tmax [15]: 1 h | bioavailability [16]: 121% | solubility [17]: Insoluble | solubility [18]: Soluble | Cmax [22]: 1260 ng/g | Tmax [23]: 2 h | Cmax [24]: 598 ng/g
Compound: CN(C)C(=O)Cn1c(=O)n(C)c2ncc(-c3ccc(C(F)(F)F)s3)cc21
pIC50 [5]: < 5.00 | Occ [19]: 79% | Occ [20]: 80% | Occ [21]: 77%
